The results in this text go back to article PMC6542277 (Journal of medicinal chemistry, 2018).

Data set [1] concerns Barrett's neoplasia (HGD and EAC). The data set is described as follows: Binding to human esophageal specimens ex vivo, confocal microscopy. The conditions noted are these: for AUC of ROC curve: human FFPE esophageal specimens ex vivo, HGD and EAC versus SQ and BE. Put shortly:
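Archived FFPE human esophagus cut at 10 μm, deparaffinized, rehydrated, then given two-step acidic plus protease antigen retrieval. Sections were blocked with protein serum for 10 min, stained with 0.5 μM heterodimer for 10 min in the dark at RT, then anti-EGFR and anti-ErbB2 antibodies with secondaries. Mean intensity came from three 20×20 μm2 epithelial boxes, avoiding saturated regions. SQ/BE/HGD/EAC groups (n = 31, 8, 23, 12) compared by unpaired t test and one-way ANOVA.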

Data set [2] can be described thus: In vivo whole-body NIR fluorescence imaging. Particulars: mouse, in vivo, iv, 300 uM, 150 uL.
Data set [3] is described as follows: Enzymatic stability in mouse serum. Type of data set: in vitro ADME. Particulars: 30 μM in mouse serum, 37°C, at 2 hour; HPLC of supernatant after centrifugation. Put shortly:
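Samples taken at 0.5, 1.0, 1.5 and 2 h of serum incubation at 37°C were centrifuged at 14,000 rpm. 20 μL of supernatant was analysed by HPLC.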

In data set [4] the target is ErbB2 (Homo sapiens, UniProt P04626). Put plainly: siRNA knockdown of ErbB2, confocal binding. It counts as cell-based. The conditions noted are these: confocal microscopy; mean of 5 cells from 3 images; P=7.8×10^−3.
Chain of ErbB2 (P04626 23-1255): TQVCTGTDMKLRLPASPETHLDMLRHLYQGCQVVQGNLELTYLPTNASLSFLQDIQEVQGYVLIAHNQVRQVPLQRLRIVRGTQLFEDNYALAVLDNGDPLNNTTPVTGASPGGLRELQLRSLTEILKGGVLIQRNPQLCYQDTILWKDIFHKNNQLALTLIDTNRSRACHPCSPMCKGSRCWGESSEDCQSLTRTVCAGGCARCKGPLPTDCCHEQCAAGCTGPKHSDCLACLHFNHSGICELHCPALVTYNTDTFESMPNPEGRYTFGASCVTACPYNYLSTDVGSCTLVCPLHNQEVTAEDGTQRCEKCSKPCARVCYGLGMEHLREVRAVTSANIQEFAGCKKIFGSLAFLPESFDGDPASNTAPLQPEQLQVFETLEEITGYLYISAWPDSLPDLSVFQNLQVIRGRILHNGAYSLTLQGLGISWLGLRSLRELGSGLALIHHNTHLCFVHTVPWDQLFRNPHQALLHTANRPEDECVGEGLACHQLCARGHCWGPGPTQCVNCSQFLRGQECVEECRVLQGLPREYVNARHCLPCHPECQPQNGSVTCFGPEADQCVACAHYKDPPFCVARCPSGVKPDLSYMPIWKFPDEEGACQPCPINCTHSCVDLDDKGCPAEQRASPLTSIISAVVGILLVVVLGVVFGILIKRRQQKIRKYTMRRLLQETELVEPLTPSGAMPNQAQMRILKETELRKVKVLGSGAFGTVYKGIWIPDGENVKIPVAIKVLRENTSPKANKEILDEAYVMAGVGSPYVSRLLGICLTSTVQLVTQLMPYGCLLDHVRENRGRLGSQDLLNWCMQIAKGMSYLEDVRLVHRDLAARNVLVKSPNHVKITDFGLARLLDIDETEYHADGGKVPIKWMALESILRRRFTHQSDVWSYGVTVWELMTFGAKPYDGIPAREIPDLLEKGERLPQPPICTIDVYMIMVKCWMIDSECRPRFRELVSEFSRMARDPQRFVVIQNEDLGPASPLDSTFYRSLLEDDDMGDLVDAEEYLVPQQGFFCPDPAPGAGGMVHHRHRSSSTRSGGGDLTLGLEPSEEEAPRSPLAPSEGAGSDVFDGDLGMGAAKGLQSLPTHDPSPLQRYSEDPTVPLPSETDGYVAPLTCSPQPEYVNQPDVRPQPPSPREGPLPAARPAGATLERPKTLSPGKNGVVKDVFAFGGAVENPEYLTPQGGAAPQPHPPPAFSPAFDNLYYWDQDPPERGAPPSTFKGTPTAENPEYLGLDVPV
Data set [5] deals with OE33 cells. The data set is described as follows: Apparent dissociation constant by flow cytometry. The conditions noted are these: from kd on OE33 cells. It counts as binding, human. Put shortly: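 Labelled heterodimer serially diluted in PBS (0, 10, 25, 50, 100, 200 nM) and incubated with OE33 cells at 4°C for 1 h, then washed in cold PBS. Mean fluorescence was read by flow cytometry. kd = 1/ka came from a least-squares fit to I = (I0 + Imax·ka[X])/(I0 + ka[X]), where I0 is the no-peptide intensity and Imax the saturation intensity.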

Data set [6] deals with OE33 xenograft tumors. Put plainly: In vivo whole-body NIR fluorescence imaging. Particulars: nude mice, OE33 xenograft, 300 μM in 150 μL PBS via tail vein, NIR fluorescence.
Data set [7] relates to OE33 human esophageal adenocarcinoma cells. Put plainly: Confocal microscopy binding validation. It counts as cell-based. Put shortly:
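OE33 cells, kept in RPMI 1640 with 10% FBS and penicillin/streptomycin at 37°C, 5% CO2, grown to ~70% confluence on coverslips. Cells were blocked with 2% BSA/PBS for 30 min, given Cy5.5-labelled peptides, washed 3×, fixed in ice-cold 4% PFA for 10 min and mounted with DAPI. Confocal intensities were quantified from 3 independent images.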

Data set [8] concerns OE33 xenograft tumors. The data set is described as follows: Biodistribution, ex vivo organ fluorescence. Also on record: species or system mouse. The conditions noted are these: nude mice, 300 μM in 150 μL PBS, 2 hours.
Data set [9] in a line: Stability in PBS containing 0.1% BSA. Particulars: 0.01 mol/L PBS, pH 7.4, 37°C, HPLC at 0.5, 2, 6 and 12 hours. It counts as physicochemical.
Data set [10] has as its system EGFR/ErbB2 signaling (p-EGFR, p-ErbB2, p-AKT, p-ERK) in SKBr3 cells. Put plainly: Effect on cell signaling, Western blot. Type of data set: cell-based, human. Background: A western blot detects proteins with antibodies after separation by electrophoresis.
Data set [11] relates to SKBr3 cells. Put plainly: Internalization, confocal images over time. Type of data set: cell-based, human.
Data set [12] in a line: Hydrophilicity. Particulars: triethyleneglycol linker (E3); method not given. Type of data set: physicochemical.
For data set [13], the system named is OE33 cells. Put plainly: Apparent association time constant by flow cytometry. It counts as binding, human. The conditions noted are these: 1 μM peptide, 4°C. Put shortly: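 OE33 cells grown to ~80% confluence, detached with PBS-based dissociation buffer, then held with 1 μM labelled heterodimer at 4°C for periods of 0–60 min. Cells were centrifuged, washed in cold PBS and fixed in 4% PFA before flow cytometry. Median fluorescence was ratioed to peptide-free cells, and k was fitted to y(t) = Imax[1−exp(−kt)].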

In data set [14] the target is EGFR (Homo sapiens, UniProt P00533). Put plainly: siRNA knockdown of EGFR, confocal binding. The conditions noted are these: confocal microscopy; mean of 5 cells from 3 images; P=3.6×10^−4. Type of data set: cell-based.
Chain of EGFR (P00533 25-1210): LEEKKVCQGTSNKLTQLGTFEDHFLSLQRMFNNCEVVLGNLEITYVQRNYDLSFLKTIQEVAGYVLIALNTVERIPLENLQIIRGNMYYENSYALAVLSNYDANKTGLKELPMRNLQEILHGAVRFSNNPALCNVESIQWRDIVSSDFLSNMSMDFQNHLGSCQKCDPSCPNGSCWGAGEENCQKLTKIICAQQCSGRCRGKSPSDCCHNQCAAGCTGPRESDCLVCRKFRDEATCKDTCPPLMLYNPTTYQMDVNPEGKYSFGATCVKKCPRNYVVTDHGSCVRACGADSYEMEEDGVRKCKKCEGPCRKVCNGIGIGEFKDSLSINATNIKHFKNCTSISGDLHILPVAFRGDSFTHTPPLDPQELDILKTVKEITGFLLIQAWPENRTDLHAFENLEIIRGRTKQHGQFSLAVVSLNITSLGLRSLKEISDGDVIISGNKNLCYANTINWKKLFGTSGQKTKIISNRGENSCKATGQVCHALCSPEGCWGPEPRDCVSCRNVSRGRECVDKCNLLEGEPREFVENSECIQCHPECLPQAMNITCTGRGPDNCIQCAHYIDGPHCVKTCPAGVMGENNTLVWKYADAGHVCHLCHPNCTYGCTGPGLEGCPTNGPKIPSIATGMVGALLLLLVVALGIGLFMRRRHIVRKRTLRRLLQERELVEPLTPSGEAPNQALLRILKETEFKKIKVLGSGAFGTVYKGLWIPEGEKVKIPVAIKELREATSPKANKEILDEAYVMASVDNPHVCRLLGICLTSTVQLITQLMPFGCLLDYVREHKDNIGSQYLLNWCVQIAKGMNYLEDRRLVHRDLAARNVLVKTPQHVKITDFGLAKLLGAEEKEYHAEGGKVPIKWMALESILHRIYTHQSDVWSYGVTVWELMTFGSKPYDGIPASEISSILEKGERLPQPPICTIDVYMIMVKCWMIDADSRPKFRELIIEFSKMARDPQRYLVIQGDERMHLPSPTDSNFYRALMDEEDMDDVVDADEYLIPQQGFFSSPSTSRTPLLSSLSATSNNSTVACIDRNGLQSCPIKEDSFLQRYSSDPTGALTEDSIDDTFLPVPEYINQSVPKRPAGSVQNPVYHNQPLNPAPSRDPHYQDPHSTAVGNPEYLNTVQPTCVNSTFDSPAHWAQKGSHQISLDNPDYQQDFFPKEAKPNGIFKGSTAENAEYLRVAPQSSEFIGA
The nature of data set [15]: Acute toxicity on histology. Particulars: nude mice after systemic injection of 300 μM, 150 μL PBS. Type of data set: in vivo, mouse.
[16] abbreviates: human esophageal specimens ex vivo, confocal microscopy, 0.5 μM, 10 min, RT.

Where a SMILES comes first, the peptide text is derived from it. Bridges are numbered along the chain shown (N, C = ends). Roman numbers before positions name the chains, in order. [ ]: non-standard residue; d: D form. The star is where a group is joined. X1 = CN1C(=CC=CC=CC2=[N+](CCCCCC(=O)*)c3ccc4ccccc4c3C2(C)C)C(C)(C)c2c1ccc1ccccc21; AEEEA = NCCOCCOCCOCC(=O)O

Take QRHKPRE [QRH*-Cy5.5]: in data set [1], the “AUC of ROC curve” value was determined as 0.79.

Consider `C[C@H](NC(=O)CNC(=O)CNC(=O)CN)C(=O)NCC(=O)NCC(=O)NCC(=O)NCCCC[C@H](NC(=O)CNC(=O)CNC(=O)CNC(=O)[C@H](C)NC(=O)CNC(=O)CNC(=O)CN)C(=O)N[C@@H](CCCCNC(=O)CCCCC[N+]1=C(C=CC=CC=C2N(C)c3ccc4ccccc4c3C2(C)C)C(C)(C)c2c1ccc1ccccc21)C(N)=O` [(GGGAGGG)2KK-Cy5.5, reference compound] (I: H-GGGAGGGKK(X1)-NH2 / II: H-GGGAGGG; amide I:8-II:C), for which the tissue to tissue ratio at 2 h in [2] is 1.43 ± 0.28.

As for KSPNPRF [KSP*-Cy5.5], the “AUC of ROC curve” value in data set [1] is 0.91.

In the case of `CN1C(=CC=CC=CC2=[N+](CCCCCC(=O)NCCCC[C@H](NC(=O)[C@H](CCCCNC(=O)COCCOCCOCCNC(=O)[C@H](Cc3ccccc3)NC(=O)[C@H](CCCNC(=N)N)NC(=O)[C@@H]3CCCN3C(=O)[C@H](CC(N)=O)NC(=O)[C@@H]3CCCN3C(=O)[C@H](CO)NC(=O)[C@@H](N)CCCCN)NC(=O)COCCOCCOCCNC(=O)[C@H](CCC(=O)O)NC(=O)[C@H](CCCNC(=N)N)NC(=O)[C@@H]3CCCN3C(=O)[C@H](CCCCN)NC(=O)[C@H](Cc3c[nH]cn3)NC(=O)[C@H](CCCNC(=N)N)NC(=O)[C@@H](N)CCC(N)=O)C(N)=O)c3ccc4ccccc4c3C2(C)C)C(C)(C)c2c1ccc1ccccc21` [QRH*-KSP*-E3-Cy5.5] (I: H-QRHKPRE[AEEEA]KK(X1)-NH2 / II: H-KSPNPRF[AEEEA]; amide I:9-II:C; N-terminus and C-terminus assumed), the “area of new formed peak (may arise from degradation)” value in [3] is on record as “about 20%”. The “fluorescence intensity, siCL (control) versus siErbB2 (knockdown) SKBr3 cells” value in data set [4] was “significantly greater intensity”. Also, the “affinity compared with either monomer alone” value in data set [5] came to 2 fold. In data set [6], the “time at which signal returns to baseline (systemic clearance)” value was ~ 24 hours. The tissue to tissue ratio at 2 h in data set [2] worked out at 2.39 ± 0.52. Further, the “binding to surface of OE33 cells” value in data set [7] (1 μM, 30 min, 4°C) is recorded as “strong binding”. For the same compound, the “fluorescence intensity compared with either monomer alone” value in [7] (binding to OE33 cells) is listed as 3 fold. Further, the uptake in kidney result in data set [8] (supports renal clearance) was “High uptake”. Further, the “uptake in tumor relative to muscle” value in data set [8] (OE33 xenograft, n = 6) is listed as 3 fold. In addition, the “degradation in PBS containing 0.1% BSA” value in data set [9] is reported as “No noticeable degradation”. For the same compound, the “AUC of ROC curve” value in data set [1] turned out to be 0.95. For the same compound, in [1] (setting [16]), the “fluorescence intensity with SQ and BE” value is reported as “minimal fluorescence intensity”; the “fluorescence signal with HGD and EAC” value is listed as “increased signal”. Besides, in [10] (heterodimer at 1, 5 and 20 μM), the “downstream change in AKT (p-AKT) and ERK (p-ERK)” value was “no downstream change”; the “phosphorylation of EGFR (p-EGFR) or ErbB2 (p-ErbB2)” value is “no change”. In data set [11], the “time at which internalization begins” value is 8 min and the “time at which internalization reaches near completion” value was 40 min. The hydrophilicity entry in [12] is reported as “good hydrophilicity”. The “association time (printed in brackets after k)” value in [13] stood at 4.5 min. In data set [14], the “fluorescence intensity, siCL (control) versus siEGFR (knockdown) SKBr3 cells” value was “significantly greater intensity”. For the same compound, the “acute toxicity on histology (H&E)” value in data set [15] is “no evidence of acute toxicity”.

In the case of “EGF: endogenous ligand for EGFR, positive control”, in [10] (EGF 100 ng/mL), the “phosphorylation of AKT (p-AKT) and ERK (p-ERK), positive control” value was “strong phosphorylation activity”.

For `CS(=O)(=O)CCNCc1ccc(-c2ccc3ncnc(Nc4ccc(OCc5cccc(F)c5)c(Cl)c4)c3c2)o1` [lapatinib, reference compound], the “expression of p-ErbB2, p-AKT and p-ERK” value in data set [10] (lapatinib 100 nM) was “reduced expression”.
